Measurements gathered from unrelated publications.
Lines come from different studies, so protocols differ.
RPS6KA1 C-terminal kinase domain: Ribosomal protein S6 kinase alpha-1, C-terminal kinase domain (RPS6KA1, Homo sapiens, UniProt Q15418)
RPS6KA1: Ribosomal protein S6 kinase alpha-1 (RPS6KA1, Homo sapiens, UniProt Q15418)

The remaining binding of `Cn1cncc1[C@@](O)(COc1ccc(C#N)cc1-c1ccc(OC(F)(F)F)cc1)c1ccc(C#N)cc1` is reported as 100% (RPS6KA1 C-terminal kinase domain; cell-free assay, competition with immobilised ligand; 1 µM).
For `C#Cc1n[nH]c2c(-c3cn([C@@H](C)c4ccccc4)c(=O)[nH]c3=O)cc(F)cc12`, the inhibition was 6.2% (RPS6KA1; enzyme activity, inhibitor; 0.1 µM).
For `N#CC1(c2ccccn2)CCN(Cc2cc(C(=O)O)c(=O)n3ccccc23)CC1`, the remaining binding was 100% (RPS6KA1 C-terminal kinase domain; cell-free assay, competition with immobilised ligand; 1 µM).
With `Cn1cc(-c2cccc(N3CCc4c(sc5c4CC(C)(C)C5)C3=O)c2CO)cc(Nc2ccncn2)c1=O` the inhibition was -1% (RPS6KA1; enzyme activity, inhibitor; 1 µM).
For `Nc1ncc(-c2nc(N3CCOCC3)nc(N3CCOCC3)n2)c(C(F)F)n1`, the remaining binding was 88% (RPS6KA1 C-terminal kinase domain; binding, competition with immobilised ligand; 10 µM).
With `C#Cc1n[nH]c2c(-c3cn([C@@H](C)c4ccccn4)c(=O)[nH]c3=O)cc(F)cc12` the inhibition was 7.4% (RPS6KA1; enzyme activity, inhibitor; 0.1 µM).
With `O=c1[nH]c2ccccc2n1C1CCN(Cc2ccc(-c3[nH]c4cc5ncnc5cc4nc3-c3ccccc3)cc2)CC1` the remaining signal was 101% (RPS6KA1; cell-free assay; 0.5 µM).
The remaining binding of `Cc1nn(C)cc1-c1nc2c(N3CCN(Cc4ccc(Cl)cc4)CC3)c(Cl)cnc2[nH]1` is reported as 100% (Ribosomal protein S6 kinase alpha-1, N-terminal kinase domain (RPS6KA1, Homo sapiens, UniProt Q15418); binding, competition with immobilised ligand; 1 µM).
For `Cn1cc(-c2cc(F)cc(N3CCn4c(cc5c4CCCC5)C3=O)c2CO)cc(Nc2ccc(N3CCN(C4COC4)CC3)cn2)c1=O`, the inhibition was 0% (RPS6KA1; enzyme activity, inhibitor; 0.1 µM).
The remaining activity of `CC(C)(C)c1cc(C=C(C#N)C#N)cc(Br)c1O` is reported as 104% (RPS6KA1; enzyme activity, inhibitor; 0.5 µM).
